Data as given in ChEMBL document CHEMBL3525946, “Species comparison of in vivo P-glycoprotein-mediated brain efflux using mdr1a-deficient rats and mice” (Drug Metab Dispos, 2012).

Experiments:
[1] = Percentage unbound in Crl:NMRI(Han) mouse plasma at 1 uM after 5 hrs by equilibrium dialysis method; format: ADME, cell-free
Method in brief: (§1)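 Equilibrium dialysis (12-14 kDa membrane) of plasma or brain homogenate from naïve male Sprague-Dawley rats or Crl:NMRI(Han) mice. Donor side spiked to 1 µM final; receiver phosphate buffer pH 7.4; 37°C for 5 h. Buffer phase quantified by LC-MS. Brain fu corrected for homogenate dilution to intact tissue. Mean of two independent determinations.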

[2] = Total plasma concentration in wild type Sprague-Dawley rat expressing Abcb1a at 9 mg/kg/day administered through continuous minipump treatment for 3 days by UPLC-MS analysis; format: ADME, organism-based; details: other: continuous minipump
Method in brief: (§2)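 Drug was infused subcutaneously by osmotic minipump for 3 days to steady state, at 1 µl/h in mice and 10 µl/h in rats, with doses derived from body weight and delivery rate. Animals were decapitated. Plasma came from EDTA trunk blood spun at 5000 g for 10 min at 4 °C. Whole brain was homogenised 1:4 in 70% acetonitrile and the supernatant kept. Samples were protein-precipitated with internal standard and analysed by UPLC. n=3-5, mean ± SEM.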

[3] = Total drug level in wild type Sprague-Dawley rat brain expressing Abcb1a at 9 mg/kg/day administered through continuous minipump treatment for 3 days by UPLC-MS analysis; format: ADME, organism-based; details: other: continuous minipump, read-out: Drug uptake; method in brief: as §2
[4] = Total plasma concentration in mdr1a-deficient rat at 9 mg/kg/day administered through continuous minipump treatment for 3 days by UPLC-MS analysis; format: ADME, organism-based; details: other: continuous minipump; method in brief: as §2
[5] = Total drug level in mdr1a-deficient rat brain at 9 mg/kg/day administered through continuous minipump treatment for 3 days by UPLC-MS analysis; format: ADME, organism-based; details: other: continuous minipump, read-out: Drug uptake; method in brief: as §2
[6] = Total plasma concentration in wild type Crl:CF1 mouse expressing Abcb1a mutant at 6 mg/kg/day administered through continuous minipump treatment for 3 days by UPLC-MS analysis; format: ADME, organism-based; details: other: continuous minipump
Method in brief: (§3)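 Subcutaneous osmotic minipump infusion for 3 days to steady state, implanted under isoflurane (rats 10 µl/h, mice 1 µl/h). Mdr1a-deficient (SD-Abcb1a knockout rats; Crl:CF1-Abcb1a mutant mice) and wild-type animals, n=3-5 per group. After decapitation, EDTA plasma and whole brain (homogenized 1:4 in 70% acetonitrile) were precipitated with internal standard. Parent and metabolites quantified by UPLC-MS. Mean ± SEM.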

[7] = Total drug level in wild type Crl:CF1 mouse brain expressing Abcb1a mutant at 6 mg/kg/day administered through continuous minipump treatment for 3 days by UPLC-MS analysis; format: ADME, organism-based; details: other: continuous minipump, read-out: Drug uptake; method in brief: as §3
[8] = Total plasma concentration in mdr1a-deficient mouse at 6 mg/kg/day administered through continuous minipump treatment for 3 days by UPLC-MS analysis; format: ADME, organism-based; details: other: continuous minipump; method in brief: as §3
[9] = Total drug level in mdr1a-deficient mouse brain at 6 mg/kg/day administered through continuous minipump treatment for 3 days by UPLC-MS analysis; format: ADME, organism-based; details: other: continuous minipump, read-out: Drug uptake; method in brief: as §3
[10] = Percentage unbound in Sprague-Dawley rat plasma at 1 uM after 5 hrs by equilibrium dialysis method; format: ADME, cell-free; method in brief: as §1
[11] = Percentage unbound in Sprague-Dawley rat brain at 1 uM after 5 hrs by equilibrium dialysis method; format: ADME, tissue-based; method in brief: as §1
[12] = Percentage unbound in Crl:NMRI(Han) mouse brain at 1 uM after 5 hrs by equilibrium dialysis method; format: ADME, tissue-based; method in brief: as §1

fraction unbound at 5 h, 1 µM [1]: 0.32
concentration at 72 h [2]: 27 ng/mL
concentration at 72 h [3]: 265 ng/g
concentration at 72 h [4]: 35 ng/mL
concentration at 72 h [5]: 1200 ng/g
concentration at 72 h [6]: 8.8 ng/mL
concentration at 72 h [7]: 191 ng/g
concentration at 72 h [8]: 8.2 ng/mL
concentration at 72 h [9]: 361 ng/g
fraction unbound at 5 h, 1 µM [10]: 0.5
fraction unbound at 5 h, 1 µM [11]: 0.031
fraction unbound at 5 h, 1 µM [12]: 0.035
SMILES: Br.CN(C)CCCC1(c2ccc(F)cc2)OCc2cc(C#N)ccc21 (configuration not stated) [CITALOPRAM HYDROBROMIDE]
